Experimental data from ChEMBL document CHEMBL3425405, “Discovery of Small Molecules for Up-Regulating the Translation of Antiamyloidogenic Secretase, a Disintegrin and Metalloproteinase 10 (ADAM10), by Binding to the G-Quadruplex-Forming Sequence in the 5' Untranslated Region (UTR) of Its mRNA” (J Med Chem, 2015).
Activity calls are given as the source filed them. The rule behind the calls is not given here.

What was measured:
[1] = Binding affinity to 5'-end biotinylated ADAM10 A10-RNA QGRS (unknown origin) by surface plasmon resonance assay method
Method in brief: (§1)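 SPR with 5′-biotinylated A10-RNA-Wt or A10-RNA-Mut immobilized on a neutravidin chip in running buffer (50 mM Tris-HCl pH 7.5, 100 mM KCl). Ligand serial dilutions in running buffer injected at 20 μL/min for association, then dissociation. Chip regenerated with 50 mM NaOH between runs.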

HeLa = assay: Binding affinity to ADAM10 A10-RNA QGRS (unknown origin) transfected in human HeLa cells assessed as increase in ADAM10 translation efficiency at 2 uM after 24 hrs by Renilla/firefly dual luciferase reporter assay; format: cell-based
Method in brief: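 HeLa cells transfected with 0.8 μg A10-Wt, A10-Mut or A10-Del plasmid (G-quadruplex motif upstream of Renilla in psiCHECK-2). Screening: 24 h at a single 2 μM concentration. Follow-up: plasmid for 12 h, then 0, 0.5, 1 or 2.5 μM for 24 h. Renilla normalized to firefly, relative to untreated control; mean ± SD of three independent measurements.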

[2] = Toxicity against APP expressing HEK cells assessed as reduction in cell viability after 48 hrs by MTT assay; format: cell-based, HEK293; conditions: human
[3] = Toxicity against human HeLa cells assessed as reduction in cell viability after 24 hrs by MTT assay; format: cell-based
[4] = Binding affinity to 5'-end biotinylated ADAM10 A10-mutant RNA QGRS (unknown origin) by surface plasmon resonance assay method; method in brief: as §1

| Kd [1] [µM] | Activity [4] | SMILES | Activity (HeLa) [%] | IC50 at 48 h [2] [µM] | IC50 at 24 h [3] [µM] |
| --- | --- | --- | --- | --- | --- |
| 3.4 | inactive | C[n+]1c(/C=C/c2cc3ccccc3[nH]2)ccc2ccccc21 | 119 | 12.4 | > 50 |
| 1.8 | inactive | CN1CCN(c2cc(/C=C/c3cc4ccccc4[nH]3)[n+](C)c3ccccc23)CC1 | 116 | 18.6 | > 50 |
| 47.6 | inactive | CN1CCN(c2cc(/C=C/c3ccc(N4CCOCC4)cc3)nc3ccccc23)CC1 | – | – | – |
| 28.2 | inactive | COc1cc(/C=C/c2ccc3ccccc3[n+]2C)ccc1N1CCOCC1 | 102 | 49.1 | 32.8 |
| > 50 | inactive | CCn1c2ccccc2c2cc(/C=C/c3cc(N4CCN(CCN(C)C)CC4)c4ccccc4[n+]3C)ccc21 | – | – | – |
| 33.3 | inactive | CN1CCN(c2cc(/C=C/c3ccccc3)[n+](C)c3ccccc23)CC1 | 91.5 | 36.3 | > 50 |
| 10.9 | inactive | COc1cc(/C=C/c2cc(N3CCN(C)CC3)c3ccccc3[n+]2C)cc(OC)c1OC | – | – | – |
| 11.7 | inactive | COc1cc(/C=C/c2cc(N3CCN(C)CC3)c3ccccc3[n+]2C)ccc1F | – | – | – |
| > 50 | inactive | C[n+]1c(/C=C/c2ccccc2)ccc2ccccc21 | 101 | > 50 | > 50 |
| > 50 | inactive | CCn1c2ccccc2c2cc(/C=C/c3ccc4ccccc4n3)ccc21 | – | – | – |
| 16.3 | inactive | CN1CCN(c2cc(/C=C/c3cc([N+](=O)[O-])ccc3O)[n+](C)c3ccccc23)CC1 | 98.7 | 21.5 | > 50 |
| 46.3 | inactive | C[n+]1c(/C=C/c2cc([N+](=O)[O-])ccc2O)ccc2ccccc21 | – | – | – |
| > 50 | inactive | CCn1c2ccccc2c2cc(/C=C/c3cc(N4CCN(C)CC4)c4ccccc4n3)ccc21 | – | – | – |
| 2.6 | inactive | CN1CCN(c2cc(/C=C/c3ccc(N4CCOCC4)cc3)[n+](C)c3ccccc23)CC1 | 137 | 29.3 | > 50 |
| > 50 | inactive | CCn1c2ccccc2c2cc(/C=C/c3cc(N4CCCCC4)c4ccccc4n3)ccc21 | – | – | – |
| 20.5 | inactive | COc1cc(/C=C/c2ccc3ccccc3[n+]2C)cc(OC)c1O | – | – | – |
| 15.8 | inactive | C[n+]1c(/C=C/c2ccc(N3CCOCC3)cc2)ccc2ccccc21 | 92 | 23.3 | 43.4 |
| 18 | inactive | COc1cc(/C=C/c2ccc3ccccc3[n+]2C)ccc1F | – | – | – |
| > 50 | inactive | C[n+]1c(/C=C/c2cc([N+](=O)[O-])ccc2O)cc(N2CCOCC2)c2ccccc21 | – | – | 17.3 |
| 27.1 | inactive | COc1cc(/C=C/c2cc(N3CCOCC3)c3ccccc3[n+]2C)cc(OC)c1O | – | – | – |
| 33 | inactive | COc1cc(/C=C/c2cc(N3CCN(C)CC3)c3ccccc3[n+]2C)ccc1N1CCOCC1 | – | – | – |
| 8.4 | inactive | CN1CCN(c2cc(/C=C/c3ccc(O)cc3)[n+](C)c3ccccc23)CC1 | – | – | – |
| 16.5 | inactive | COc1cc(/C=C/c2cc(N3CCN(C)CC3)c3ccccc3[n+]2C)cc(OC)c1O | 108 | 25.8 | > 50 |
| 45 | inactive | CCn1c2ccccc2c2cc(/C=C/c3cc(N4CCN(CCCN(C)C)CC4)c4ccccc4[n+]3C)ccc21 | – | – | – |
| 25 | inactive | COc1cc(/C=C/c2cc(N3CCCCC3)c3ccccc3[n+]2C)cc(OC)c1O | – | – | – |
| 32.1 | inactive | CCn1c2ccccc2c2cc(/C=C/c3cc(N4CCN(CCO)CC4)c4ccccc4[n+]3C)ccc21 | – | – | – |
| > 50 | inactive | C[n+]1c(/C=C/c2cc([N+](=O)[O-])ccc2O)cc(N2CCCCC2)c2ccccc21 | – | – | – |
| 15.9 | inactive | C[n+]1c(/C=C/c2ccc(O)cc2)ccc2ccccc21 | – | – | – |
| > 50 | inactive | CCn1c2ccccc2c2cc(/C=C/c3cc(N4CCCCC4)c4ccccc4[n+]3C)ccc21 | – | – | – |

| SMILES | Kd [1] [µM] | Activity [4] | Activity (HeLa) [%] | IC50 at 48 h [2] [µM] | IC50 at 24 h [3] [µM] |
| --- | --- | --- | --- | --- | --- |
| COc1cc(/C=C/c2ccc3ccccc3[n+]2C)cc(OC)c1OC | 9.3 | inactive | – | – | – |
